# Measured values as given in ChEMBL document CHEMBL3407374, “Synthesis of structural analogues of hexadecylphosphocholine and their antineoplastic, antimicrobial and amoebicidal activity” (Eur J Med Chem, 2015).
# Key:
# MCF7 = test: Cytotoxicity against human MCF7 cells after 24 hrs by MTT method; format: functional, cell-based; conditions: MCF7, 24 h
# Method in brief: (§1)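 MCF-7 grown in MEM with NEA, FCS, glutamine; A2780 in RPMI-1640 with FCS, glutamine; 37 °C, 5% CO₂, trypsin-EDTA passaging. Seeded 20 000 cells/well, treated after about 20 h; 24-h exposure. MTT read-out, formazan dissolved in DMSO, read at 492/520 nm. IC50 from log inhibitor versus normalized response sigmoidal fit.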
# A2780 = test: Cytotoxicity against human A2780 cells after 24 hrs by MTT method; format: functional, cell-based; conditions: A2780, 24 h; method in brief: as §1
# HuT78 = test: Cytotoxicity against human HUT78 cells after 24 hrs by MTS method; format: functional, cell-based; conditions: HuT78, 24 h
# Method in brief: (§2)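 THP-1 and HUT-78 grown in suspension in RPMI-1640 with FCS, glutamine, penicillin-streptomycin, NEA, 2-sulfanylethanol, sodium pyruvate; 37 °C, 5% CO₂; passaged by centrifugation. 24-h exposure; MTS read-out (water-soluble formazan) at 492/520 nm. IC50 from log inhibitor versus normalized response sigmoidal fit.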
# THP-1 = test: Cytotoxicity against human THP1 cells after 24 hrs by MTS method; format: functional, cell-based; conditions: THP-1, 24 h; method in brief: as §2
# Acanthamoeba lugdunensis = test: Antiprotozoal activity against Acanthamoeba lugdunensis trophozoites assessed as viability after 1 to 48 hrs by trypan blue exclusion assay; format: functional
# Method in brief: (§3)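 Trophozoites axenized from 2-day monoxenic agar cultures via BCS then PYG media with antibiotics, then cultured antibiotic-free in PYG. 2 × 10⁵ cells/ml suspension mixed 1:1 with medium holding compound; final […]. Survivors counted by haemocytometer with trypan blue at 1, 24, 48 h; eradication confirmed by 14-day PYG regrowth; MTC = lowest concentration giving 100% eradication.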
# Acanthamoeba quina [1] = test: Antiprotozoal activity against Acanthamoeba quina trophozoites assessed as viability after 1 to 48 hrs by trypan blue exclusion assay; format: functional; method in brief: as §3
# Staphylococcus aureus = test: Antimicrobial activity against Staphylococcus aureus ATCC 29/58 assessed as prevention of colony formation after 24 hrs by spectrophotometry; format: functional; conditions: ATCC 29/58, 24 h
# Method in brief: (§4)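 Bacteria grown 24 h on blood agar, Candida on Sabouraud agar; suspensions in physiological solution (pH 7.2), 5 × 10⁷ CFU/ml bacteria, 5 × 10⁵ CFU/ml Candida. […] suspension added to aqueous compound solution plus double-strength peptone broth (bacteria) or Sabouraud medium (Candida). Incubated 24 h at 37 °C in 96-well plates, then subcultured on agar 24 h at 37 °C.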
# Escherichia coli = test: Antimicrobial activity against Escherichia coli ATCC 377/79 assessed as prevention of colony formation after 24 hrs by spectrophotometry; format: functional; conditions: ATCC 377/79, 24 h; method in brief: as §4
# Candida albicans = test: Antimicrobial activity against Candida albicans ATCC 8186 assessed as prevention of colony formation after 24 hrs by spectrophotometry; format: functional; conditions: ATCC 8186, 24 h; method in brief: as §4
# [2] = Solubility of the compound in water; format: physicochemical; conditions: buffer
# [3] = Cytotoxicity against human lymphocytes assessed as growth inhibition at 500 uM after 24 hrs by MTS method; format: cell-based, Lymphocyte; conditions: for growth inhibition (GI): lymphocyte, 24 h, 500 µM; for inhibition at 24 h, 500 µM: human lymphocytes, read-out: GI
# [4] = Critical micelle concentration of the compound; format: ADME
# Acanthamoeba quina [5] = test: Ratio of miltefosine MTC to compound MTC for Acanthamoeba quina trophozoites assessed as viability after 1 to 48 hrs by trypan blue exclusion assay; format: functional
SMILES,MIC (Staphylococcus aureus),MIC (Escherichia coli),MIC (Candida albicans),solubility [2],CMC [4],IC50 (MCF7),IC50 (A2780),IC50 (HuT78),IC50 (THP-1),MTC (Acanthamoeba lugdunensis),MTC (Acanthamoeba quina [1]),growth inhibition (GI) [3],"inhibition at 24 h, 500 µM [3]",Ratio (Acanthamoeba quina [5])
CCCCCCCCCCCCOP(=O)([O-])OCC[N+](C)(C)CCCCC,> 1000 µM,> 1000 µM,184 µM,soluble,,66.1 µM,24.8 µM,55.2 µM,93.2 µM,125 µM,125 µM,,,
CCCCCCCCCCCC[N+](C)(C)CCOP(=O)([O-])OCCCCC,> 1000 µM,> 1000 µM,352 µM,soluble,,25.8 µM,18.3 µM,68 µM,71.2 µM,125 µM,125 µM,,,
CCCCCCCCCCCCCCCOP(=O)([O-])OCC[N+](C)(C)CC,> 1000 µM,> 1000 µM,2.93 µM,soluble,,43.3 µM,10.1 µM,62.7 µM,96.8 µM,125 µM,125 µM,,,
CCCCCCCCCCCCCC[N+](C)(C)CCOP(=O)([O-])OCCC,> 1000 µM,> 1000 µM,86.3 µM,soluble,,20.9 µM,9.26 µM,29.1 µM,29.4 µM,125 µM,125 µM,,12%,
CCCCCCCCCCCCCCCCOP(=O)([O-])OCC[N+](C)(C)C [MILTEFOSINE],11.5 µM,> 1000 µM,2.87 µM,,1.25 umol/dm3,35.7 µM,8.87 µM,67.2 µM,81.3 µM,250 µM,125 µM,,,
CCCCCCCCCCCCCCC[N+](C)(C)CCOP(=O)([O-])OCC,> 1000 µM,> 1000 µM,21.1 µM,soluble,,14.4 µM,7.44 µM,35.2 µM,30.5 µM,62.5 µM,62.5 µM,,10%,2
CCCCCCCCCCCCCCOP(=O)([O-])OCC[N+](C)(C)CCC,> 1000 µM,> 1000 µM,11.7 µM,soluble,,50.6 µM,28.6 µM,51.4 µM,127 µM,125 µM,125 µM,,,
CCCCCCCCOP(=O)([O-])OCC[N+](C)(C)CCCCCCCC,,,,,1 mmol/dm3,,,,,,,,,

# More lines, main results first:
MIC (Staphylococcus aureus),MIC (Escherichia coli),MIC (Candida albicans),solubility [2],CMC [4],SMILES,IC50 (MCF7),IC50 (A2780),IC50 (HuT78),IC50 (THP-1),MTC (Acanthamoeba lugdunensis),MTC (Acanthamoeba quina [1]),growth inhibition (GI) [3],"inhibition at 24 h, 500 µM [3]",Ratio (Acanthamoeba quina [5])
> 1000 µM,> 1000 µM,352 µM,soluble,,CCCCCCCCCC[N+](C)(C)CCOP(=O)([O-])OCCCCCCC,26.2 µM,4.7 µM,437 µM,647 µM,125 µM,125 µM,Non-toxic,,
> 1000 µM,> 1000 µM,734 µM,soluble,,CCCCCCCCCOP(=O)([O-])OCC[N+](C)(C)CCCCCCCC,34 µM,7.31 µM,146 µM,170 µM,250 µM,250 µM,Non-toxic,,
> 1000 µM,> 1000 µM,360 µM,soluble,,CCCCCCCCCCC[N+](C)(C)CCOP(=O)([O-])OCCCCCC,64.5 µM,25.7 µM,96 µM,31.2 µM,62.5 µM,125 µM,,,
> 1000 µM,> 1000 µM,180 µM,soluble,,CCCCCCCCCCOP(=O)([O-])OCC[N+](C)(C)CCCCCCC,62.2 µM,35.1 µM,52.9 µM,101 µM,250 µM,250 µM,,,
> 1000 µM,> 1000 µM,188 µM,soluble,,CCCCCCCCCCCOP(=O)([O-])OCC[N+](C)(C)CCCCCC,111 µM,19.2 µM,82.6 µM,92 µM,125 µM,250 µM,,,
> 1000 µM,> 1000 µM,367 µM,soluble,,CCCCCCCCC[N+](C)(C)CCOP(=O)([O-])OCCCCCCCC,19.2 µM,4.32 µM,280 µM,544 µM,125 µM,125 µM,Non-toxic,,
